In ChEMBL document CHEMBL2202989, “New adamantane phenylalkylamines with σ-receptor binding affinity and anticancer activity, associated with putative antagonism of neuropathic pain” (J Med Chem, 2012):
The source made the active and inactive calls. The calls are words filed in the database; no cut-off is given here.

Key:
BXPC-3 [1] = test: Cell cycle arrest in human BxPC3 cells assessed as accumulation at sub G1 phase at 50 uM after 24 hrs using propidium iodide staining by FACS analysis (reference value: 9 %); format: functional
Outline: (§1)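 Cells were plated 24 h before treatment and exposed for 24 h at final 0.5, 5, 15 and 50 μM in 0.5% DMSO, against vehicle-treated controls. Cells were then trypsinised and fixed in cold ethanol for 3 h at 4 °C. They were stained in a mix of RNase (200 μg/mL) and PI (1 mg/mL) for 45 min at room temperature in the dark. Flow cytometry used 488 nm excitation and 10 000 gated cells. Phase percentages were assigned from DNA content.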

PC-3 [2] = test: Antitumor activity against human PC3 cells xenografted in SCID mouse assessed as tumor growth inhibition at 55 mg/kg, ip administered 5 consecutive days in a week for two cycles measured after 2 cycles relative to control; format: functional; conditions: PC-3, ip, route intraperitoneal, read-out: TGI
Outline: (§2)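 PC3 xenografts were grown in SCID mice (10^6 cells per inoculum), 14 mice (28 tumors) per group, dosed ip from about 100 mm3. The test agent was given in 5% Tween 80; paclitaxel was given in Cremophor diluted in saline, with a vehicle of 1:1 ethanol/Cremophor diluted 1:3 in saline. Volume and %ΔT/ΔC were derived from caliper readings twice weekly. Occurrence of primary tumors and of axillary and bone metastases was scored (n = 7). Two-tailed t test.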

PC-3 [3] = test: Cell cycle arrest in human PC3 cells assessed as accumulation at S phase at 15 uM after 24 hrs using propidium iodide staining by FACS analysis (reference value: 42 %); format: functional
MCF7 = test: Growth inhibition of human MCF7 cells after 48 hrs by SRB assay; format: functional; conditions: MCF7, 48 h
Outline: (§3)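 Cells grown in RPMI 1640 with 5% heat-inactivated FCS, 2 mM L-glutamine and antibiotics, 37 °C, 5% CO2. Seeded at 3500–30000 cells/well and left 24 h before dosing. DMSO solutions added at 10-fold dilutions from 100 to 0.01 μM for 48 h. Cells TCA-fixed and SRB-stained, absorbance read at 540 nm; GI50 derived against the time-zero plate.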

BXPC-3 [4] = test: Induction of apoptosis in human BxPC3 cells assessed as healthy cells at 5 uM using annexin V/7-AAD by FACS analysis (reference value: 79 %); format: functional
PC-3 [5] = test: Cell cycle arrest in human PC3 cells assessed as accumulation at G1 phase at 5 uM after 24 hrs using propidium iodide staining by FACS analysis (reference value: 36 %); format: functional
BXPC-3 [6] = test: Cell cycle arrest in human BxPC3 cells assessed as accumulation at G2 phase at 50 uM after 24 hrs using propidium iodide staining by FACS analysis (reference value: 12 %); format: functional; outline: as §1
OVCAR-5 = test: Antitumor activity against human OVCAR5 cells xenografted in SCID mouse assessed as tumor growth inhibition at 55 mg/kg, ip administered 5 consecutive days in a week for two cycles measured after 2 cycles relative to control; format: functional; conditions: OVCAR-5, ip, route intraperitoneal, read-out: TGI
Outline: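 SCID mice carried OVCAR5 xenografts (10^6 cells per inoculum), 16 mice (32 tumors) per group, with ip dosing in 5% Tween 80 from a tumor volume of about 100 mm3. Caliper volume was measured twice weekly and %ΔT/ΔC derived. At termination, primary tumors were weighed and secondary metastases were scored at axillary and bone sites (n = 7−8). Two-tailed t test.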

BXPC-3 [7] = test: Induction of apoptosis in human BxPC3 cells assessed as cleaved caspase3 containing cells at 50 uM by antibody-based FACS analysis (reference value: 8.2 %); format: functional
Mus musculus [8] = test: Analgesic activity in CD1 mouse neuropathic pain model assessed as reduction in paw licking time at 50 mg/kg, po administered 1 hr prior to formalin challenge in presence of paclitaxel; format: functional, organism-based; set-up: dose 50 mg/kg
Outline: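 CD1 male mice (34−40 g), free access to food and water, were given paclitaxel 6 mg/kg ip once in saline on day 0. On day 14 the test compound was given orally 1 h before formalin was injected into the hind paw. Time spent licking and biting the injected paw and leg was recorded at 0−5 and 35−40 min after formalin.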

IGROV-1 [9] = test: Growth inhibition of human IGROV1 cells after 48 hrs by SRB assay; format: functional; conditions: IGROV-1, 48 h; outline: as §3
BXPC-3 [10] = test: Induction of apoptosis in human BxPC3 cells assessed as healthy cells at 15 uM using annexin V/7-AAD by FACS analysis (reference value: 79 %); format: functional
BXPC-3 [11] = test: Induction of apoptosis in human BxPC3 cells assessed as late apoptosis at 15 uM using annexin V/7-AAD by FACS analysis (reference value: 9 %); format: functional
Mus musculus [12] = test: Toxicity in CD1 mouse assessed as mortality at 40 to 55 mg/kg, ip for 2 to 3 weeks; format: organism-based; set-up: route intraperitoneal; conditions: in vivo
Outline: (§4)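 CD-1 (male and female) and SCID mice dosed ip at 40−55 mg/kg in 5% Tween 80 for chronic 2−3 week regimens. Deaths and body weight loss compared with vehicle (Tween 80 or Cremophor) and reference-drug groups. Weight loss, neurological, behavioral and dietary changes recorded as toxicity signs.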

BXPC-3 [13] = test: Cell cycle arrest in human BxPC3 cells assessed as accumulation at G1 phase at 50 uM after 24 hrs using propidium iodide staining by FACS analysis (reference value: 41 %); format: functional; outline: as §1
PC-3 [14] = test: Cell cycle arrest in human PC3 cells assessed as accumulation at S phase at 50 uM after 24 hrs using propidium iodide staining by FACS analysis (reference value: 42 %); format: functional
PC-3 [15] = test: Cell cycle arrest in human PC3 cells assessed as accumulation at sub G1 phase at 50 uM after 24 hrs using propidium iodide staining by FACS analysis (reference value: 4 %); format: functional
IGROV-1 [16] = test: Induction of apoptosis in human IGROV1 cells assessed as total apoptotic death at 15 uM using annexin V/7-AAD by FACS analysis (reference value: 13 %); format: functional
Outline: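 Cells plated 24 h before treatment, then exposed 24 h to 0.5, 5, 15 or 50 μM compound (final DMSO 0.5%); vehicle controls included. Cells scraped and stained with annexin V-FITC and 7-AAD for 15 min on ice in the dark. Flow cytometry with 488 nm excitation, 10,000 gated cells. Early apoptosis was annexin V+/7-AAD−, late was annexin V+/7-AAD+.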

Mus musculus [17] = test: Toxicity in SCID mouse assessed as body weight loss at 40 to 55 mg/kg, ip for 2 to 3 weeks; format: organism-based; set-up: route intraperitoneal; conditions: in vivo; outline: as §4
IGROV-1 [18] = test: Induction of apoptosis in human IGROV1 cells assessed as healthy cells at 50 uM using annexin V/7-AAD by FACS analysis (reference value: 86 %); format: functional
BXPC-3 [19] = test: Cell cycle arrest in human BxPC3 cells assessed as accumulation at >G2/M phase at 50 uM after 24 hrs using propidium iodide staining by FACS analysis (reference value: 6 %); format: functional; outline: as §1
PC-3 [20] = test: Antitumor activity against human PC3 cells xenografted in SCID mouse assessed as axillary metastasis at 55 mg/kg, ip administered 5 consecutive days in a week for two cycles measured after 2 cycles relative to control; format: functional; conditions: route intraperitoneal; outline: as §2
BXPC-3 [21] = test: Cell cycle arrest in human BxPC3 cells assessed as accumulation at S phase at 50 uM after 24 hrs using propidium iodide staining by FACS analysis (reference value: 33 %); format: functional; outline: as §1
[22] = read-out: LC50 (the source's name)

Question: Which Activity (BXPC-3 [1]) does the source give for `CN1CCN(CCCc2ccc(C(c3ccccc3)C34CC5CC(CC(C5)C3)C4)cc2)CC1` (configuration not stated) here?
Answer: 23%

Question: And the inhibition in vivo at 55 mg/kg (PC-3 [2])?
Answer: 48%

Question: And the Activity (PC-3 [3])?
Answer: 31%

Question: What about the GI50 (MCF7) of the same compound?
Answer: 3.2 µM

Question: What about the TGI (MCF7) of the same compound?
Answer: 6.1 µM

Question: And the CC50 (MCF7; [22])?
Answer: 0.009 µM

Question: What about the Activity (BXPC-3 [4]) of the same compound?
Answer: 77%

Question: And the Activity (PC-3 [5])?
Answer: 36%

Question: What about the Activity (BXPC-3 [6]) of the same compound?
Answer: 9%

Question: What about the inhibition in vivo at 55 mg/kg (OVCAR-5) of the same compound?
Answer: 44.5%

Question: And the Activity (BXPC-3 [7])?
Answer: 4.8%

Question: What about the Activity (Mus musculus [8]) of the same compound?
Answer: Active

Question: And the GI50 (IGROV-1 [9])?
Answer: 4.54 µM

Question: And the TGI (IGROV-1 [9])?
Answer: 11.9 µM

Question: And the CC50 (IGROV-1 [9]; [22])?
Answer: 0.0748 µM

Question: And the Activity (BXPC-3 [10])?
Answer: 35%

Question: What about the Activity (BXPC-3 [11]) of the same compound?
Answer: 26%

Question: And the Activity (Mus musculus [12])?
Answer: Non-toxic

Question: What about the Activity (BXPC-3 [13]) of the same compound?
Answer: 31%

Question: And the Activity (PC-3 [14])?
Answer: 31%

Question: What about the Activity (PC-3 [15]) of the same compound?
Answer: 12%

Question: What about the Activity (IGROV-1 [16]) of the same compound?
Answer: 57%

Question: And the Activity (Mus musculus [17])?
Answer: Non-toxic

Question: And the Activity (IGROV-1 [18])?
Answer: 26%

Question: What about the Activity (BXPC-3 [19]) of the same compound?
Answer: 4%

Question: And the Activity (PC-3 [20])?
Answer: 0%

Question: What about the Activity (BXPC-3 [21]) of the same compound?
Answer: 33%
